Assay outcomes deposited in PubChem by several laboratories.
TMEM16A act – TMEM16A chloride channel activators or potentiators, primary screen, cell-based, HTS; Anoctamin-1 (Mus musculus), Q8BHY3; HEK293 TMEM16A/YFP-H148Q/I152L, iodide quench fluorescence; hits give low values; B-score at 10 µM; hit rate 0.3% among 340,000;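 active = fluorescence-ratio B-score plate-corrected deviation score at least 3 library SD below zero, with starting fluorescence score within 5 deviations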;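 also: channel opened by trigger with iodide after compound preincubation; score built on the fluorescence ratio of max minus min over baseline; more negative score means more quench and so TMEM16A activation or potentiation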
TAAR1 antagonist – human TAAR1 antagonists, primary screen, Fluo-8 calcium fluorescence, CHO RD-HGA16 cells; inhibition, % at 3 µM; Trace amine-associated receptor 1 (Homo sapiens), Q96RJ0; antagonist; hit rate 1.5% among 360,000;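 active = inhibition above a per-plate cutoff, the mean inhibition of test compounds on that plate plus 3 SD, cut at about 49% in these data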;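 also: 0% = DMSO plus EC80 beta-PEA response and 100% = DMSO alone without agonist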
Target sequence (Q96RJ0 whole entry, looked up): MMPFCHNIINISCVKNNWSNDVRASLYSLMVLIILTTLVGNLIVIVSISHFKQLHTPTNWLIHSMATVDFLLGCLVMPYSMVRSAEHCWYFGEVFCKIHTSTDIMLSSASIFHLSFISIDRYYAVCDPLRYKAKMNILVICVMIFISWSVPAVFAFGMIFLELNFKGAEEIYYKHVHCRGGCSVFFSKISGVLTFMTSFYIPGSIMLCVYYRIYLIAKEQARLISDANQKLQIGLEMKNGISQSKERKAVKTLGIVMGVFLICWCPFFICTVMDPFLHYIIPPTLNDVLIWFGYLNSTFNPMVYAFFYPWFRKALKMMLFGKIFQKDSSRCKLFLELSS
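Assay system: CHO-derived RD-HGA16 cells stably expressing human TAAR1 plus Gα16. Timing: 140 s kinetic read after compound, 140 s after agonist. Technique: kinetic Fluo-8 calcium fluorescence measurement. Measure: % inhibition of agonist calcium response.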
TAAR1 agonist – human TAAR1 agonists, primary screen, Fluo-8 calcium fluorescence, CHO RD-HGA16 cells; Trace amine-associated receptor 1 (Homo sapiens), Q96RJ0; vehicle wells 0%, saturating PEA agonist 100%; activation, % at 3 µM; hit rate 0.99% among 360,000; AID 624467, 2012;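 active = activation above the mean activation of all test compounds in the run plus 3 SD, cut at about 38% in these data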
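Signal – calcium-sensitive Fluo-8 signal, excitation 470-495, emission 515-575 nm · System – RD-HGA16 (CHO) cells co-expressing Gα16 and hTAAR1 · Incubation – 17-24 h seeding, 75 min 37 °C dye, 30 min RT · Compound dosing – 3 µM single concentration · Repeats – no replicates (n 1)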
CRFBP-R2 agonist – agonists of CRF-BP/CRF-R2 complex, primary screen, cell-based, HEK293, calcium dye fluorescence, uHTS; CRF-binding protein / CRF receptor 2 complex (human); calcium dye fluorescence (FLIPR); percent of saturating CRF peptide response; activation, % at 13.2 µM; hit rate 0.46% among 350,000; AID 588473, 2011;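 active = activation of at least 50%, plus an integration ratio under a set limit after plate pattern correction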;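 also: plate controls were neutral control wells without compound for no effect and CRF at EC100 for full effect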
CRFBP-R2 block – antagonists of CRF-BP/CRF-R2 complex, primary screen, cell-based, HEK293, calcium dye fluorescence, uHTS; CRF-induced calcium fluorescence; inhibition, % at 11.8 µM; hit rate 0.59% among 350,000;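 active = inhibition of the ligand-induced calcium signal above about 50% at the single tested concentration, limit read from the data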
ANO1 block – TMEM16A chloride channel inhibitors, primary screen, cell-based, HTS; Anoctamin-1 (Mus musculus), Q8BHY3; AID 588511, 2011; HEK293 TMEM16A/YFP iodide influx fluorescence, ionomycin; hit rate 1.2% among 310,000; normalized B-score (activity score, 25-100; higher = stronger inhibition) at 10 µM;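 active = ratio plate-corrected score three or more library SD toward inhibition, starting fluorescence score within five deviations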;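 also: score derived from kinetic fluorescence span divided by baseline fluorescence per well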
TAAR1 nonsel count – nonselective antagonists in TAAR1 counter-screen cells, counter-screen for hTAAR1 antagonist project, cell-based, fluorescence, calcium | shares compounds with TAAR1 antagonist | counterscreen cell line, antagonist mode | inhibition, % at 3 µM | hit rate 77% among 2,400 | AID 651780, 2012; in the data active = inhibition above about 22%;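 also: CHO-Ga16 host cells stimulated with ATP at an EC80 level; 0% = agonist EC80 plus vehicle and 100% = vehicle without agonist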
TAAR1 antag conf – human TAAR1 antagonists, retest of hits, confirmation, cell-based, fluorescence. shares compounds with TAAR1 antagonist. TAAR1-expressing cells, fluorescence antagonist read-out. inhibition, % at 3 µM. hit rate 40% among 2,400. AID 651785, 2012; in the data active = inhibition above about 49%;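 also: CHO-Ga16 host cells challenged with agonist PEA near its EC80; 0% = agonist at EC80 plus vehicle and 100% = vehicle with no agonist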
Ga16 nonsel ag – calcium activation in Ga16-expressing cells, counter-screen for TAAR1 antagonist project, cell-based, fluorescence. hit rate 18% among 2,400. agonist counterscreen. activation, % at 3 µM. shares compounds with TAAR1 antagonist. AID 651953, 2012; in the data active = activation above about 12%;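 also: 0% = vehicle wells and 100% = saturating stimulus response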
TAAR1 ag counter – TAAR1 activation by candidate antagonists – cell-based, fluorescence, counter-screen for TAAR1 antagonist project; hit rate 2% among 2,400; shares compounds with TAAR1 antagonist; activation, % at 3 µM; AID 651955, 2012; hTAAR1 cell line, agonist mode; in the data active = activation above about 37%;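 also: CHO cells stably expressing TAAR1 with calcium dye readout; 0% = DMSO vehicle and 100% = full agonist response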
An asterisk follows results filed as active; i = inactive; . = no result shown. This is a sample that favours compounds with a hit; in the whole collection about 3.9% have one here.

SMILES | TMEM16A act | TAAR1 antagonist | TAAR1 agonist | CRFBP-R2 agonist | CRFBP-R2 block | ANO1 block | TAAR1 nonsel count | TAAR1 antag conf | Ga16 nonsel ag | TAAR1 ag counter
COc1ccc(NC(=O)Nc2cccc3c2O[C@H](CN(C)C(=O)Nc2ccc4c(c2)OCO4)[C@@H](C)CN([C@H](C)CO)C3=O)cc1 | i | 65.0* | 16.9 | -0.4 | 4.2 | . | 33.0* | 53.0* | 5.4 | 6.4
O=C(Cn1c2ccccc2c2nc3n(c(=O)c21)CCCS3)Nc1ccccc1 | i | -28.5 | 0.2 | -0.4 | 8.3 | i | . | . | . | .
CC1(c2nnc(-c3ccccc3)o2)CC(c2c(Cl)cccc2Cl)=NO1 (stereo unspecified) | i | 70.2* | 21.0 | 5.3 | 20.4 | i | 22.6* | 53.2* | 6.4 | 6.6
O=C(NCc1cccs1)C1Cc2c(-c3ccc(Cl)cc3)ccnc2O1 (stereo unspecified) | . | -8.7 | -1.5 | . | . | . | . | . | . | .
Cc1ccsc1C(=O)OCC(=O)NC1CCCCC1 | . | -16.6 | 2.1 | 0.3 | 5.8 | . | . | . | . | .
O=C(NCCc1cccs1)C1CC(c2ccccc2F)=NO1 (stereo unspecified) | i | 74.2* | 37.1 | -3.2 | 12.3 | i | 0.2 | 81.0* | 2.2 | 68.0*
CCCCOc1ccc(CNn2c(C)nc3ccccc3c2=O)cc1 | i | 59.0* | 10.2 | 0.4 | -24.9 | i | 29.0* | 43.5 | 2.5 | 1.8
C=Cn1ccnc1CC(O)c1ccc(OC)cc1 (stereo unspecified) | i | -10.3 | 1.9 | -1.5 | 3.1 | i | . | . | . | .
CC(=O)c1cccc(NC(=O)c2cc(-c3ccco3)nc3ccccc23)c1 | i | 62.8* | 13.5 | -0.5 | -5.7 | i | 30.7* | 49.7* | 6.7 | 7.1
O=C(COC(=O)c1ccc(F)c(S(=O)(=O)N2CCOCC2)c1)Nc1ccc2c(c1)OCO2 | i | -25.9 | 0.7 | -0.4 | -8.8 | . | . | . | . | .
O=C(Nc1cccc(-c2cnc3ccccc3n2)c1)c1cccc(NC(=O)c2ccco2)c1 | i | 74.3* | 19.3 | 0.2 | -16.1 | i | 39.1* | 63.4* | 12.1* | 9.7
CCOC(=O)c1c(C)[nH]c(C(=O)N/N=C\c2ccccc2Cl)c1C | i | 54.9* | 8.3 | -4.0 | -19.7 | i | 37.6* | 55.9* | 11.3 | 10.0
COc1ccc(-n2nc(C(=O)NCC(=O)NCc3ccc(F)cc3)c3ccccc3c2=O)cc1OC | i | 28.5 | 10.3 | -1.8 | 17.7 | i | . | . | . | .
CCOc1ccc(N(C(C)C(=O)N/N=C(\C)c2cccc(NC(=O)c3ccccc3)c2)S(C)(=O)=O)cc1 (stereo unspecified) | i | 53.6* | 16.9 | 1.4 | 18.1 | i | 29.2* | 42.7 | 6.6 | 5.2
CS(=O)(=O)N1CCN(c2ccccc2NC(=S)NC(=O)c2ccco2)CC1 | i | 48.6* | 16.1 | -2.2 | 6.0 | i | 28.8* | 44.3 | 8.9 | 7.7
COc1ccc(O)c(/C=N/NS(=O)(=O)c2ccc(C)cc2)c1 | i | -0.7 | 0.3 | 0.0 | 3.3 | i | . | . | . | .
Cc1c(-n2c(O)c(C3=c4ccccc4=NC3=O)sc2=O)c(=O)n(-c2ccccc2)n1C | i | 6.5 | 13.2 | -1.4 | 5.2 | i | . | . | . | .
Cc1cc(C)cc(OCC(=O)Nc2ccc(N3CCN(C(=O)c4ccco4)CC3)cc2)c1 | i | 74.3* | 22.8 | -2.9 | -5.2 | i | 43.4* | 62.4* | 12.1* | 8.7
O=C(Nc1ccccc1Cl)c1cccs1 | i | -2.7 | 6.2 | -0.6 | 8.8 | i | . | . | . | .
COc1ccc(-c2cc(NC(=O)Cc3c[nH]c4ccccc34)ccc2Nc2cccnc2)c(OC)c1 | . | 64.3* | 8.9 | . | . | . | 31.8* | 52.2* | 5.9 | 6.2
COc1ccccc1N/C(N)=N/c1nc(C)cc(C)n1 | i | -6.3 | 2.1 | 9.2 | 0.0 | i | . | . | . | .
O=C(Nc1cccc(S(=O)(=O)NC2=NCCCCC2)c1)c1cc(-c2ccco2)nc2ccccc12 | i | 50.9* | 12.6 | 0.3 | 6.4 | i | 30.3* | 46.4 | 7.9 | 5.8
CSc1cccc(NC(=O)CCn2c(=O)c3cccn3c3cccnc32)c1 | i | 56.6* | 22.9 | -0.2 | 3.2 | i | 24.7* | 48.1 | 9.2 | 16.9
COc1cc(OC)c(C(=O)OCC(=O)NCCC2=CCCCC2)cc1OC | i | 7.8 | -0.1 | 0.0 | 2.2 | i | . | . | . | .
CCOc1ccc(/C=C2\CCC(C3CCCC3)C2=O)cc1OC (stereo unspecified) | i | -5.4 | 2.7 | -0.2 | -3.9 | i | . | . | . | .
SMILES | TMEM16A act | TAAR1 antagonist | TAAR1 agonist | CRFBP-R2 agonist | CRFBP-R2 block | ANO1 block | TAAR1 nonsel count | TAAR1 antag conf | Ga16 nonsel ag | TAAR1 ag counter
CCOC(=O)c1cc(-c2ccccc2)n(CC2CC(c3ccc(OC)cc3)=NO2)n1 (stereo unspecified) | i | 74.8* | 14.2 | -0.4 | -2.7 | i | 30.2* | 50.7* | 6.8 | 7.6
CC(C)(C)c1ccc(C#C[C@@H]2C=C[C@H](O)[C@@H](COC(=O)Nc3ccccc3)O2)cc1 | . | 50.7* | 13.9 | . | . | . | 25.7* | 29.4 | 3.8 | 14.2
CCc1cccc(NC(=O)CSCc2cc(=O)[nH][nH]2)c1 | i | 105.5* | -3.2 | 2.5 | 7.8 | i | 12.4 | 6.0 | 0.7 | -0.1
Cn1c(CSCc2ccc(Cl)cc2)nnc1SCC(=O)Nc1nccs1 | i | 61.5* | 25.3 | -0.8 | -25.8 | i | 42.3* | 55.9* | 16.9* | 19.5
O=C(NC1CCCCC1)c1c2c(nc3ccccc13)CCC2 | i | 1.5 | 4.8 | -1.0 | 6.6 | i | . | . | . | .
O=C(CSc1ccc(Cl)cc1)Nc1ccc(N2CCN(C(=O)c3ccco3)CC2)cc1 | i | 51.5* | 19.3 | 1.4 | 13.9 | i | 35.0* | 37.4 | 13.2* | 14.4
